ChEMBL document CHEMBL1122233, “Antihypertensive 9-substituted 1-oxa-4,9-diazaspiro[5.5]undecan-3-ones” (J Med Chem, 1983)

Experiments:
Rattus norvegicus [1] = test: Percentage fall in systolic blood pressure after 2 hours at 50 mg/kg given perorally; type: functional, Artery; conditions: route oral
How it was run: (§1)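 Male Okamoto-Aoki SHR, four per group, with a concurrent vehicle control group. Oral dosing in water (0.1 mL/10 g) on two consecutive mornings. After the day-2 dose, rats were restrained in a 30 °C chamber. Tail-cuff systolic pressure was taken at 1-4 h from four traces per rat. Result is % decrease versus control mean, by 1-tailed t test, p ≤ 0.05.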

Rattus norvegicus [2] = test: Percentage fall in systolic blood pressure after 4 hours at 12.5 mg/kg given perorally; type: functional, organism-based; set-up: dose 12.5 mg/kg; conditions: Artery; how it was run: as §1
Rattus norvegicus [3] = test: Percentage fall in systolic blood pressure after 2 hours at 12.5 mg/kg given perorally; type: functional, organism-based; set-up: dose 12.5 mg/kg; conditions: Artery; how it was run: as §1
Rattus norvegicus [4] = test: Percentage fall in systolic blood pressure after 3 hours at 12.5 mg/kg given perorally; type: functional, organism-based; set-up: dose 12.5 mg/kg; conditions: Artery; how it was run: as §1
Rattus norvegicus [5] = test: Percentage fall in systolic blood pressure after 3 hours at 50 mg/kg given perorally; type: functional, Artery; conditions: route oral; how it was run: as §1
Rattus norvegicus [6] = test: Percentage fall in systolic blood pressure after 1 hr at 12.5 mg/kg given perorally; type: functional, Artery; conditions: route oral; how it was run: as §1
Rattus norvegicus [7] = test: Percentage fall in systolic blood pressure after 4 hours at 50 mg/kg given perorally; type: functional, Artery; conditions: route oral; how it was run: as §1
Rattus norvegicus [8] = test: Percentage fall in systolic blood pressure after 1 hr at 50 mg/kg given perorally; type: functional, Artery; conditions: route oral; how it was run: as §1
Rattus norvegicus [9] = test: (§2) Percentage fall in systolic blood pressure after 1 hr at 25 mg/kg given perorally; type: functional, Artery; conditions: route oral
How it was run: (§3)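 Male Okamoto-Aoki spontaneously hypertensive rats, trained, in groups of four matched for mean systolic pressure; five treated groups and one vehicle control run concurrently. Oral dosing in water (solution or suspension, 0.1 mL/10 g) on two consecutive mornings. On day 2, rats were restrained at 30.0 ± 1.0 °C and tail-cuff systolic pressure recorded at 1–4 h; percent fall versus control, 1-tail t test, p ≤ 0.05.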

Rattus norvegicus [10] = test: Percentage fall in systolic blood pressure after 2 hours at 25 mg/kg given perorally; type: functional, organism-based; set-up: dose 25 mg/kg; conditions: Artery; how it was run: as §3
Rattus norvegicus [11] = test: Percentage fall in systolic blood pressure after 3 hours at 25 mg/kg given perorally; type: functional, Artery; conditions: route oral; how it was run: as §3
Rattus norvegicus [12] = test: Percentage fall in systolic blood pressure after 4 hours at 25 mg/kg given perorally; type: functional, Artery; conditions: route oral; how it was run: as §3
Rattus norvegicus [13] = test: Percentage fall in systolic blood pressure after 2 hr at 25 mg/kg given perorally; type: functional, Artery; conditions: route oral; how it was run: as §3
Rattus norvegicus [14] = test: Percentage fall in systolic blood pressure after 4 hr at 25 mg/kg given perorally; type: functional, Artery; conditions: route oral; how it was run: as §3
Rattus norvegicus [15] = test: Percentage fall in systolic blood pressure after 3 hr at 25 mg/kg given perorally; type: functional, organism-based; set-up: dose 25 mg/kg; conditions: Artery; how it was run: as §3
Rattus norvegicus [16] = test: as §2; type: functional, organism-based; set-up: dose 25 mg/kg; conditions: Artery; how it was run: as §3

SMILES: O=C1COC2(CCN(CCc3c[nH]c4ccccc34)CC2)CN1c1ccccc1
- Decrease in SBP (Rattus norvegicus [1]): 59%
- Decrease in SBP (Rattus norvegicus [2]): Not significant
- Decrease in SBP (Rattus norvegicus [3]): Not significant
- Decrease in SBP (Rattus norvegicus [4]): Not significant
- Decrease in SBP (Rattus norvegicus [5]): 45%
- Decrease in SBP (Rattus norvegicus [6]): 19%
- Decrease in SBP (Rattus norvegicus [7]): 40%
- Decrease in SBP (Rattus norvegicus [8]): 45%

SMILES: O=C1COC2(CCN(CCc3ccc(O)cc3)CC2)CN1
- Decrease in SBP (Rattus norvegicus [9]): 13%
- Decrease in SBP (Rattus norvegicus [10]): Not significant
- Decrease in SBP (Rattus norvegicus [11]): 11%
- Decrease in SBP (Rattus norvegicus [12]): 21%

SMILES: O=C1COC2(CCN(CC(O)C3COc4ccccc4O3)CC2)CN1c1ccccc1 (stereo unspecified)
- Decrease in SBP (Rattus norvegicus [13]): 25%
- Decrease in SBP (Rattus norvegicus [14]): 16%
- Decrease in SBP (Rattus norvegicus [15]): Not significant
- Decrease in SBP (Rattus norvegicus [16]): Not significant
